This is an account of results in ChEMBL document CHEMBL1156501, “Ibogaine, a noncompetitive inhibitor of serotonin transport, acts by stabilizing the cytoplasm-facing state of the transporter” (J Biol Chem, 2007).

In data set [1] the test system is Sodium-dependent serotonin transporter (Rattus norvegicus), P31652 [S404C]. As to the kind of experiment: Effect on 2-(aminoethyl)methanethiosulphonate hydrobromide-induced inactivation of rat SERT S404C mutant assessed as increase in rate constant for inactivation. In a few lines: (§1)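 Membranes from HeLa cells expressing rat SERT cysteine mutants were filter-bound and treated for 10 min with a range of MTSEA concentrations plus 10 μM ibogaine, 5-HT or cocaine. After washing, residual 0.1 nM [125I]β-CIT binding was measured. The MTSEA concentration giving half-maximal inactivation was used to calculate the inactivation rate constant.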

Data set [2] concerns Sodium-dependent serotonin transporter (Rattus norvegicus), P31652 [G273C]. The data set can be described thus: Effect on 2-(aminoethyl)methanethiosulphonate hydrobromide-induced inactivation of rat SERT G273C mutant assessed as increase in rate constant for inactivation. In a few lines: as §1
The subject of data set [3] is Sodium-dependent serotonin transporter (Rattus norvegicus), P31652 [T284C]. The data set can be described thus: Effect on 2-(aminoethyl)methanethiosulphonate hydrobromide-induced inactivation of rat SERT T284C mutant assessed as increase in rate constant for inactivation. The gist of the method: as §1
Data set [4] deals with Sodium-dependent serotonin transporter (Rattus norvegicus), P31652 [Y107C]. The data set can be described thus: Effect on 2-(aminoethyl)methanethiosulphonate hydrobromide-induced inactivation of rat SERT Y107C mutant assessed as increase in rate constant for inactivation. In a few lines: as §1
Data set [5] concerns Sodium-dependent serotonin transporter (Rattus norvegicus), P31652 [S277C]. The data set can be described thus: Effect on 2-(aminoethyl)methanethiosulphonate hydrobromide-induced inactivation of rat SERT S277C mutant assessed as increase in rate constant for inactivation. In a few lines: as §1
For data set [6], the system named is Sodium-dependent serotonin transporter (Rattus norvegicus), P31652 [V281C]. As to the kind of experiment: Effect on 2-(aminoethyl)methanethiosulphonate hydrobromide-induced inactivation of rat SERT V281C mutant assessed as increase in rate constant for inactivation. The gist of the method: as §1
For data set [7], the species on record is Rattus norvegicus. As to the kind of experiment: Effect on 2-(aminoethyl)methanethiosulphonate hydrobromide-induced inactivation of rat SERT […] mutant assessed as increase in rate constant for inactivation. In a few lines:
as §1

Data set [8] deals with Sodium-dependent serotonin transporter (Rattus norvegicus), P31652 [K272C]. As to the kind of experiment: Effect on 2-(aminoethyl)methanethiosulphonate hydrobromide-induced inactivation of rat SERT K272C mutant assessed as increase in rate constant for inactivation. In a few lines: as §1
For data set [9], the system named is Sodium-dependent serotonin transporter (Rattus norvegicus), P31652 [T276C]. The data set can be described thus: Effect on 2-(aminoethyl)methanethiosulphonate hydrobromide-induced inactivation of rat SERT T276C mutant assessed as increase in rate constant for inactivation. In a few lines: as §1
The species entered for data set [10] is Rattus norvegicus. The data set can be described thus: Effect on 2-(aminoethyl)methanethiosulphonate hydrobromide-induced inactivation of rat SERT X5C mutant. The gist of the method: (§2)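 Membranes from HeLa cells expressing rat SERT X5C or K279C (X5C background) were treated with 2 mM MTSEA plus graded ibogaine. Membranes were washed free of MTSEA and ibogaine, then residual binding was measured with 0.1 nM [125I]β-CIT for 1.5 h at room temperature.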

For data set [11], the species on record is Rattus norvegicus. The data set can be described thus: Effect on 2-(aminoethyl)methanethiosulphonate hydrobromide-induced inactivation of rat SERT K279 mutant. In a few lines: as §2
Data set [12] is filed under the species Rattus norvegicus. The data set can be described thus: Inhibition of 2-(aminoethyl)methanethiosulphonate hydrobromide-induced inactivation of rat SERT S277 mutant assessed as drug level causing half maximal protection from inactivation. The gist of the method: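 Membranes from HeLa cells expressing rat SERT S277C were treated with 50 μM MTSEA plus graded cocaine, ibogaine or 5-HT. After washing, residual [125I]β-CIT binding was measured. The drug concentration giving half-maximal protection from or potentiation of inactivation was fitted by nonlinear regression.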

The target in data set [13] is T1, Sodium-dependent serotonin transporter (Rattus norvegicus, UniProt P31652). As to the kind of experiment: Displacement of [125I]beta-CIT from rat SERT expressed in HeLa cells. The format is cell-based. (In general: Displacement assays read how much labelled ligand stays bound in the presence of the test substance.)
Data set [14] addresses T1, Sodium-dependent serotonin transporter. As to the kind of experiment: Inhibition of [3H]5HT uptake at rat SERT expressed in HeLa cells. The format is cell-based.
In data set [15] the target is T2, Sodium-dependent serotonin transporter (Homo sapiens, UniProt P31645). As to the kind of experiment: Displacement of [125I]beta-CIT from human SERT in human platelet membrane in presence of 5 uM ibogaine. Type of data set: cell membranes.
T2 sequence (P31645 whole entry): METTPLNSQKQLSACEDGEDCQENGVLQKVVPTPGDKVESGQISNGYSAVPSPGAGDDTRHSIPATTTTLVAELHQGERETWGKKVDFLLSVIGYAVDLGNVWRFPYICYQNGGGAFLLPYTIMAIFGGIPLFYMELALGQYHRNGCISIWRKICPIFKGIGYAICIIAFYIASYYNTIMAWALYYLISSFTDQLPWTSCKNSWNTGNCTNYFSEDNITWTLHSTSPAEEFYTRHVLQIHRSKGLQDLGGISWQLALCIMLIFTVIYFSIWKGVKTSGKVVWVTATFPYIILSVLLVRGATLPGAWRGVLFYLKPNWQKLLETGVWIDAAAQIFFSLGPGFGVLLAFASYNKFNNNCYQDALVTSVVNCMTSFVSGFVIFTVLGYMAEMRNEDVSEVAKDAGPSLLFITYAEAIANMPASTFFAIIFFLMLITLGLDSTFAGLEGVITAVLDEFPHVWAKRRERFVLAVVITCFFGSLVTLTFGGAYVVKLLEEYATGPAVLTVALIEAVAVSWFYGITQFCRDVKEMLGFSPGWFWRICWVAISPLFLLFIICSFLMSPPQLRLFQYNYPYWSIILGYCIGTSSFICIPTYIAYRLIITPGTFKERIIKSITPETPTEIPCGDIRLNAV
Data set [16] has as its target T2, Sodium-dependent serotonin transporter.
Compound in data set [17]: COC(=O)[C@H]1[C@@H](OC(=O)c2ccccc2)C[C@@H]2CC[C@H]1N2C
As to the kind of experiment: (§3) Inhibition of [3H]5HT transport at rat SERT expressed in pig LLC-PK1 cells at 5 uM. Type of data set: cell-based. The gist of the method: (§4)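 LLC-PK1 cells stably expressing rat SERT were grown as monolayers. Uptake of [3H]5-HT at varied concentrations was measured for 5 min with or without 5 μM ibogaine. Nonspecific uptake was defined with 100 μM cocaine. Km and Vmax were fitted, with an Eadie-Hofstee plot also shown.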

Compound in data set [18]: CC[C@H]1C[C@H]2C[C@H]3c4[nH]c5ccc(OC)cc5c4CCN(C2)[C@@H]13
Described as §3. The format is cell-based. The gist of the method:
as §4

Active and inactive are the calls of the source. The calls are words filed in the database; no cut-off is given here.

Regarding `CC[C@H]1C[C@H]2C[C@H]3c4[nH]c5ccc(OC)cc5c4CCN(C2)[C@@H]13`, the outcome in [1], in data set [2], in data set [3], in [4], in data set [5] and in data set [6] was Active. For the same molecule, the outcome (in the data set filed under Rattus norvegicus [7]; in data set [8]; in data set [9]) was Active. Moreover, the outcome in the data set filed under Rattus norvegicus [10] and in the data set filed under Rattus norvegicus [11] was inactive. For the same molecule, the Activity in the data set filed under Rattus norvegicus [12] is 0.98 µM.

A word on the IC50: it is the concentration that inhibits the measured activity by half. Turning to `CC[C@H]1C[C@@H]2C[C@H]3c4[nH]c5ccc(OC)cc5c4CCN(C2)[C@@H]13` [IBOGAINE], the values for the IC50 in [13] and in data set [14] were 2500 nM and 6300 nM, respectively.

On to `NCCc1c[nH]c2ccc(O)cc12`, for which the result (in data set [1]; in [2]; in [4]; in data set [5]; in data set [6]; in the data set filed under Rattus norvegicus [7]) was Active. The result in data set [8] and in data set [9] was Active. In addition, the result in data set [3] was inactive. In addition, the Activity in the data set filed under Rattus norvegicus [12] turned out to be 0.68 µM.

In general, Kd refers to the concentration at which binding is half-saturated. As to `COC(=O)[C@H]1[C@@H](c2ccc(I)cc2)C[C@@H]2CC[C@H]1N2C`, the Kd is 2.82 nM in [15] and 0.88 nM in data set [16].

Consider `COC(=O)[C@H]1[C@@H](OC(=O)c2ccccc2)C[C@@H]2CC[C@H]1N2C`, for which the Activity in the data set filed under Rattus norvegicus [12] was determined as 0.58 µM.

B1: Sodium-dependent serotonin transporter (Rattus norvegicus), P31652 (protein)
chain: METTPLNSQKVLSECKDREDCQENGVLQKGVPTTADRAEPSQISNGYSAVPSTSAGDEASHSIPAATTTLVAEIRQGERETWGKKMDFLLSVIGYAVDLGNIWRFPYICYQNGGGAFLLPYTIMAIFGGIPLFYMELALGQYHRNGCISIWRKICPIFKGIGYAICIIAFYIASYYNTIIAWALYYLISSLTDRLPWTSCTNSWNTGNCTNYFAQDNITWTLHSTSPAEEFYLRHVLQIHQSKGLQDLGTISWQLTLCIVLIFTVIYFSIWKGVKTSGKVVWVTATFPYIVLSVLLVRGATLPGAWRGVVFYLKPNWQKLLETGVWVDAAAQIFFSLGPGFGVLLAFASYNKFNNNCYQDALVTSVVNCMTSFVSGFVIFTVLGYMAEMRNEDVSEVAKDAGPSLLFITYAEAIANMPASTFFAIIFFLMLITLGLDSTFAGLEGVITAVLDEFPHIWAKRREWFVLIVVITCVLGSLLTLTSGGAYVVTLLEEYATGPAVLTVALIEAVAVSWFYGITQFCSDVKEMLGFSPGWFWRICWVAISPLFLLFIICSFLMSPPQLRLFQYNYPHWSIVLGYCIGMSSVICIPTYIIYRLISTPGTLKERIIKSITPETPTEIPCGDIRMNAV
Usually Km stands for the substrate concentration at which the rate is half of its maximum. By Vmax is commonly meant the rate approached at saturating substrate. For the molecule B1, in [17], the Km was determined as 0.2 µM and the maximal velocity (Vmax) stood at 35.7 pmol/min/mg. In data set [18], the Michaelis constant (Km) amounted to 0.17 µM and the Vmax was 14 pmol/min/mg.
